Test results taken from ChEMBL document CHEMBL1147099, “In vitro and in vivo antibacterial activities of heteroaryl isothiazolones against resistant gram-positive pathogens” (Antimicrob Agents Chemother, 2007).
Converted amounts (≈) assume the structure as drawn.

Assays:
[1] = tested on: Klebsiella pneumoniae; assay: Antibacterial activity against Klebsiella pneumoniae; type: functional
Procedure, shortened: (§1)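 Aerobic isolates run by CLSI broth microdilution in cation-adjusted Mueller-Hinton II broth (streptococci plus 2–5% lysed horse blood), about 5 × 10^5 CFU/ml final; 24 h at 35–37°C aerobically; MIC read as lowest concentration without visible growth.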

[2] = tested on: Escherichia coli; assay: Antibacterial activity against Escherichia coli after 24 hrs by broth microdilution method; type: functional
Procedure, shortened: (§2)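 CLSI broth microdilution in cation-adjusted Mueller-Hinton II broth, final inoculum about 5 × 10^5 CFU/ml for most strains; streptococci supplemented with 2–5% lysed horse blood, H. influenzae in Haemophilus test medium. Aerobic incubation at 35–37°C for 24 h; MIC = lowest concentration with no visible growth.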

[3] = tested on: Enterobacter sp.; assay: Antibacterial activity against Enterobacter sp.; type: functional; procedure, shortened: as §1
[4] = tested on: Acinetobacter baumannii; assay: Antibacterial activity against Acinetobacter baumannii after 24 hrs by broth microdilution method; type: functional; procedure, shortened: as §2
[5] = tested on: Pseudomonas aeruginosa; assay: Antibacterial activity against Pseudomonas aeruginosa after 24 hrs by broth microdilution method; type: functional; procedure, shortened: as §2
[6] = tested on: Streptococcus viridans; assay: Antibacterial activity against Streptococcus viridans after 24 hrs by broth microdilution method; type: functional; procedure, shortened: as §2
[7] = tested on: Neisseria gonorrhoeae; assay: Antibacterial activity against Neisseria gonorrhoeae after 24 hrs by broth microdilution method; type: functional; procedure, shortened: as §2
[8] = tested on: Haemophilus influenzae; assay: Antibacterial activity against Haemophilus influenzae after 24 hrs by broth microdilution method; type: functional; procedure, shortened: as §2
[9] = tested on: Streptococcus pyogenes; assay: Antibacterial activity against Streptococcus pyogenes; type: functional; procedure, shortened: as §1
[10] = tested on: Moraxella catarrhalis; assay: Antibacterial activity against Moraxella catarrhalis after 24 hrs by broth microdilution method; type: functional; procedure, shortened: as §2
[11] = tested on: Streptococcus pneumoniae; assay: Antibacterial activity against Streptococcus pneumoniae by agar dilution method; type: functional
[12] = Cmax in mouse at 50 mg/kg, sc; type: ADME, organism-based; design: dose 50 mg/kg, route subcutaneous; conditions: in vivo
Procedure, shortened: (§3)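 Fasted mice given one subcutaneous dose (20 or 50 mg/kg); blood taken from groups of three at 0.08, 0.25, 0.5, 1, 2, 4, 8, 24 h. Plasma protein-precipitated with cold acetonitrile plus internal standard, LC-MS/MS (C8, positive ESI, SRM); calibration 5–15,000 ng/ml. Noncompartmental analysis of mean concentrations; AUC to last quantifiable point by linear trapezoidal rule.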

[13] = tested on: Staphylococcus aureus; assay: microbe, parasite or virus in culture; conditions: Mu50
[14] = tested on: Staphylococcus aureus; assay: Antibacterial activity against ethidium bromide-resistant Staphylococcus aureus Mu50 in presence of 20 ug/ml reserpine after 24 hrs by broth microdilution method; type: functional; conditions: Mu50, 24 h
Procedure, shortened: (§4)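 Broth microdilution per CLSI in cation-adjusted Mueller-Hinton II broth, final inoculum approximately 5 × 10^5 CFU/ml. Plates were incubated aerobically at 35 to 37°C for 24 h. MIC was the lowest concentration giving no visible growth. Reserpine, where used, was at a final concentration of 20 μg/ml.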

[15] = Tmax in mouse at 50 mg/kg, sc; type: ADME, organism-based; design: dose 50 mg/kg, route subcutaneous; conditions: in vivo; procedure, shortened: as §3
[16] = tested on: Staphylococcus aureus; assay: Antibacterial activity against ethidium bromide-resistant Staphylococcus aureus BSA643 after 24 hrs by broth microdilution method; type: functional; conditions: BSA643, 24 h; procedure, shortened: as §4
[17] = Tmax in mouse at 20 mg/kg, sc; type: ADME, organism-based; design: dose 20 mg/kg, route subcutaneous; conditions: in vivo; procedure, shortened: as §3
[18] = AUC (0-24 hrs) in mouse at 20 mg/kg, sc; type: ADME, organism-based; design: time < 24 hr, dose 20 mg/kg, route subcutaneous; conditions: plasma; procedure, shortened: as §3
[19] = tested on: Staphylococcus aureus; assay: Antibacterial activity against ethidium bromide-resistant Staphylococcus aureus Mu50 after 24 hrs by broth microdilution method; type: functional; conditions: Mu50, 24 h; procedure, shortened: as §4
[20] = Cmax in mouse at 20 mg/kg, sc; type: ADME, organism-based; design: dose 20 mg/kg, route subcutaneous; conditions: in vivo; procedure, shortened: as §3
[21] = AUC (0-24 hrs) in mouse at 50 mg/kg, sc; type: ADME, organism-based; design: time < 24 hr, dose 50 mg/kg, route subcutaneous; conditions: plasma; procedure, shortened: as §3
[22] = tested on: Staphylococcus aureus; assay: Antibacterial activity against […] Staphylococcus aureus ATCC 29213 in presence of 20 ug/ml reserpine after 24 hrs by broth microdilution method; type: functional; conditions: ATCC 29213, 24 h; procedure, shortened: as §4
[23] = tested on: Staphylococcus aureus; assay: Antibacterial activity against […] Staphylococcus aureus ATCC 29213 after 24 hrs by broth microdilution method; type: functional; conditions: ATCC 29213, 24 h; procedure, shortened: as §4
[24] = tested on: Staphylococcus aureus; assay: Antibacterial activity against ethidium bromide-resistant Staphylococcus aureus BSA678 after 24 hrs by broth microdilution method; type: functional; conditions: BSA678, 24 h; procedure, shortened: as §4
[25] = tested on: Cutibacterium acnes; assay: Antibacterial activity against Propionibacterium acnes; type: functional
Procedure, shortened: (§5)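 Anaerobes by CLSI agar dilution on brucella agar with hemin, vitamin K and 5% laked sheep blood; inoculum from 24-h enriched blood agar colonies resuspended in brucella broth to 0.5 McFarland. Plates incubated anaerobically at 35–37°C for 48 h.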

[26] = tested on: Bacteroides fragilis; assay: Antibacterial activity against Bacteroides fragilis by agar dilution method; type: functional; procedure, shortened: as §5
[27] = tested on: Peptostreptococcus sp.; assay: Antibacterial activity against Peptostreptococcus sp. by agar dilution method; type: functional; procedure, shortened: as §5
[28] = tested on: Clostridioides difficile; assay: Antibacterial activity against Clostridium difficile by agar dilution method; type: functional; procedure, shortened: as §5
[29] = tested on: Mycoplasmoides pneumoniae; assay: Antibacterial activity against Mycoplasma pneumoniae after 24 hrs by broth microdilution method; type: functional
[30] = tested on: Legionella pneumophila; assay: Antibacterial activity against Legionella pneumophila after 24 hrs by broth microdilution method; type: functional

For `CC(C)(O/N=C(\C(=O)N[C@@H]1C(=O)N2C(C(=O)[O-])=C(C[n+]3ccccc3)CS[C@H]12)c1csc(N)n1)C(=O)O` [CEFTAZIDIME], the MIC50 [1] was 32 µg/mL (≈ 58.5 µM), the MIC90 [1] was > 32 µg/mL and the MIC50 [2] was 0.25 µg/mL (≈ 0.457 µM). The MIC90 [2] was 0.5 µg/mL (≈ 0.915 µM), the MIC50 [3] was 0.5 µg/mL (≈ 0.915 µM) and the MIC90 [3] was > 32 µg/mL. For the same compound, the MIC50 [4] was 4 µg/mL (≈ 7.32 µM), the MIC90 [4] was > 32 µg/mL and the MIC50 [5] was 2 µg/mL (≈ 3.66 µM). It also gave an MIC90 [5] of 32 µg/mL (≈ 58.5 µM).

Work on `CO/N=C(\C(=O)N[C@@H]1C(=O)N2C(C(=O)O)=C(CSc3nc(=O)c(O)nn3C)CS[C@H]12)c1csc(N)n1` [CEFTRIAXONE] yielded an MIC50 [6] of 0.12 µg/mL (≈ 0.216 µM), an MIC90 [6] of 1 µg/mL (≈ 1.8 µM) and an MIC50 [7] of 0.004 µg/mL (≈ 0.00721 µM). The MIC90 [7] was 0.03 µg/mL (≈ 0.0541 µM), the MIC50 [8] was < 0.008 µg/mL and the MIC90 [8] was 0.015 µg/mL (≈ 0.027 µM). It also gave an MIC50 [9] of 0.03 µg/mL (≈ 0.0541 µM), an MIC90 [9] of 0.03 µg/mL (≈ 0.0541 µM) and an MIC50 [10] of 0.5 µg/mL (≈ 0.902 µM). For the same compound, the MIC90 [10] was 1 µg/mL (≈ 1.8 µM), the MIC50 [1] was 16 µg/mL (≈ 28.9 µM) and the MIC90 [1] was 32 µg/mL (≈ 57.7 µM). It also gave an MIC50 [2] of 0.06 µg/mL (≈ 0.108 µM), an MIC90 [2] of 0.06 µg/mL (≈ 0.108 µM) and an MIC50 [3] of 0.12 µg/mL (≈ 0.216 µM). The MIC90 [3] was > 64 µg/mL, the MIC50 [4] was 8 µg/mL (≈ 14.4 µM) and the MIC90 [4] was > 64 µg/mL. The MIC50 [11] was 0.12 µg/mL (≈ 0.216 µM), the MIC90 [11] was > 2 µg/mL and the MIC50 [5] was 64 µg/mL (≈ 115 µM). For the same compound, the MIC90 [5] was > 64 µg/mL.

With `O=C(O)c1cn(C2CC2)c2cc(N3CCNCC3)c(F)cc2c1=O` [CIPROFLOXACIN] the Cmax [12] was 7720 ng/mL, the MIC [13] was > 64 µg/mL and the MIC [14] was 32 µg/mL. It also gave an MIC50 [7] of 0.004 µg/mL (≈ 0.0121 µM), an MIC90 [7] of 0.008 µg/mL (≈ 0.0241 µM) and a Tmax [15] of 30 min. The MIC [16] was 128 µg/mL (≈ 386 µM), the Tmax [17] was 30 min and the AUC(0-t) at 24 h [18] was 5950 ng·h/mL. It also gave an MIC [19] of 32 µg/mL (≈ 96.6 µM), a Cmax [20] of 3360 ng/mL and an AUC(0-t) at 24 h [21] of 14400 ng·h/mL. For the same compound, the MIC [22] was 0.25 µg/mL, the MIC [23] was 0.25 µg/mL (≈ 0.754 µM) and the MIC [24] was > 64 µg/mL.

With `CCC[C@@H]1C[C@@H](C(=O)N[C@@H]([C@H]2O[C@H](SC)[C@H](O)[C@@H](O)[C@H]2O)[C@H](C)Cl)N(C)C1` [CLINDAMYCIN] the MIC50 [25] was 0.06 µg/mL (≈ 0.141 µM), the MIC90 [25] was 0.06 µg/mL (≈ 0.141 µM) and the MIC50 [26] was 1 µg/mL (≈ 2.35 µM). It also gave an MIC90 [26] of 4 µg/mL (≈ 9.41 µM), an MIC50 [27] of 0.25 µg/mL (≈ 0.588 µM) and an MIC90 [27] of 1 µg/mL (≈ 2.35 µM). The MIC50 [28] was 2 µg/mL (≈ 4.71 µM) and the MIC90 [28] was > 32 µg/mL.

Work on `C[C@H]1c2cccc(O)c2C(=O)C2=C(O)[C@]3(O)C(=O)C(C(N)=O)=C(O)[C@@H](N(C)C)[C@@H]3[C@@H](O)[C@@H]21.O` [DOXYCYCLINE] yielded an MIC [29] of 0.25 µg/mL and an MIC [30] of 1 µg/mL.
